# SIRT5 inh: SIRT5 desuccinylase inhibitors, primary screen, biochemical, fluorescence imaging, single point, set 5; Purified SirT5, succinyl-peptide AMC, trypsin-coupled fluorescence; inhibition, % at 15 µM; NAD-dependent protein deacylase sirtuin-5, mitochondrial (Homo sapiens), Q9NXA8; AID 652115, 2013; hit rate 1.1% among 330,000; in the data active = inhibition above about 15%
# Target sequence (Q9NXA8 whole entry, looked up): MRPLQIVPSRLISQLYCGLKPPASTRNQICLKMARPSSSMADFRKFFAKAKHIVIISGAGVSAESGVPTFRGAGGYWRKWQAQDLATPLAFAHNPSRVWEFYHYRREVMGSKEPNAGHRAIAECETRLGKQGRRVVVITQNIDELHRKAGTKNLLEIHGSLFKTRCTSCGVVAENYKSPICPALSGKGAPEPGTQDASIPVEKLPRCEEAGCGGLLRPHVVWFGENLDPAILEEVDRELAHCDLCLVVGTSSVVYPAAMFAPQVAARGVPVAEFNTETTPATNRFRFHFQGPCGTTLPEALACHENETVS
# DENV2 CPE rescue: inhibitors of DENV2 cytopathic effect, primary screen, cell-based, plate reader, single concentration | DENV2-infected cells, cytopathic effect rescue | CPE inhibition, % at 9.99 µM | hit rate 1.7% among 350,000 | AID 651640, 2012; in the data active = CPE inhibition above about 20%, passing the limit was not always enough; tested in BHK-21 cells
# FGF22 binding: binders of human FGF22 protein, primary screen, FGF22 synaptogenesis inhibitor project, biophysical, thermal shift, single point | recombinant FGF22 thermal shift, SYPRO orange fluorescence; percent of sucrose octasulfate shift, DMSO zero | activity (Tm shift, normalised), % at 9.99 µM | Fibroblast growth factor 22 (Homo sapiens), Q9HCT0 | hit rate 1.5% among 340,000;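 active = mean Tm shift, scaled 0 neutral to 100 positive control, at about 1.3% or above, every replicate too, limit read from the data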
# Target sequence (Q9HCT0 whole entry, looked up): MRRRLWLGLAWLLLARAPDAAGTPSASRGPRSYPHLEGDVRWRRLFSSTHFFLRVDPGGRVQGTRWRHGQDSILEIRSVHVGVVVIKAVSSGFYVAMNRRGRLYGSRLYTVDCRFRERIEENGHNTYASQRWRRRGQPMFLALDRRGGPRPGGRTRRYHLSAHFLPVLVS
# ARNT-TACC3 inh: disruptors of ARNT/TACC3 protein interaction, primary screen, biochemical, AlphaScreen, single concentration. AID 623870, 2012. hit rate 0.66% among 390,000. inhibition, % at 9.99 µM. Transforming acidic coiled-coil-containing protein 3 (Homo sapiens), Q9Y6A5. AlphaScreen His-ARNT PAS-B/GST-TACC3 binding, luminescence; TACC3 fragment carries E629A point mutation;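 active = mean inhibition of replicates at least 50% and at least half of replicates each reaching 50%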
# FN deposition inh: inhibitors of fibronectin matrix deposition, primary screen, AH1F cells, Alexa488-fibronectin fluorescence, plate reader; hit rate 0.086% among 350,000; inhibition, % at 12.6 µM; AID 743247, 2014; AH1F fibroblasts, overnight;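 active = mean inhibition across replicates of 30% or more, regardless of how many single replicates reach that level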
#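 Test system: AH1F fibroblast monolayer depositing Alexa488-labelled fibronectin into matrix. Input: 10000 cells per well. Technique: fluorescence, ex 485 nm, em 525 nm. Buffer or medium: DMEM plus 2% serum, read in PBS. Timing: 1 h cell adhesion before compound, then overnight fibronectin incubation. Compound: single dose, pinned. Read-out basis: inhibition from reduced deposited-fibronectin fluorescence.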
# XiGFP reactiv: activators of inactive X chromosome reactivation, primary screen, imaging, XiGFP fibroblasts, GFP high-content imaging, set 2. XiGFP mouse fibroblasts, % GFP-positive cells imaging, 3 d; cells co-treated with 5-aza-dC sensitizer; scaled so ellipticine positive control = 100%. activation, % at 7.58 µM. hit rate 0.055% among 360,000;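 active = mean normalized replicate activation at least 10% and every replicate at or above 10%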
#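 Assay system: SV40-immortalized XiGFP fibroblast cells, line 68-5-11; buffer or medium: DMEM plus 5-aza-dC sensitizer; compound: one concentration, pinned; timing: compounds 3 days, fix/stain 15 min at room temperature; benchmarks: positive control ellipticine, 6 µM final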
# Numbers stand for hits; 0 = inactive; ? = inconclusive; - = not tested or not shown; ! = not confirmed by another sample. A selection: hits, their analogues and other compounds. The true share with any hit is near 3.8%.
SMILES,SIRT5 inh,DENV2 CPE rescue,FGF22 binding,ARNT-TACC3 inh,FN deposition inh,XiGFP reactiv
Cc1ccc(C(=O)N2CCN(C(=O)C3CCCO3)CC2)cc1 (centres undefined),0,0,0,0,0,0
C[C@@H]1CN([C@H](C)CO)C(=O)Cc2cc(NS(=O)(=O)c3cccs3)ccc2O[C@@H]1CN(C)Cc1ccccc1,0,0,-,0,-,0
O=S(=O)(Cc1ccccc1)N1CCCCN2[C@H](C1)[C@H](c1ccc(-c3ccc(F)cc3)cc1)[C@@H]2CO,0,?,0,0,-,0
Nc1nc2ccccc2[nH]1,0,0,0,0,0,0
COc1cc(/C=C2\SC(=Nc3ccccc3)NC2=O)cc(Cl)c1O,0,0,0,0,0,0
COc1ccc(NC(=O)Nc2ccc3c(c2)CC(=O)N([C@H](C)CO)C[C@H](C)[C@H](CN(C)C(=O)NC2CCCCC2)O3)cc1,0,29,0,0,-,0
COc1cccc(S(=O)(=O)Nc2ccc3c(c2)C(=O)N(C)C[C@H](OC)[C@H](C)CN[C@@H](C)CO3)c1,0,20.1!,0,0,0,0
CC[C@H](C)[C@H](NC(N)=O)C(=O)NCCc1ccc(Cl)cc1,0,0,43.7,0,0,0
CCCCN(C(=O)CSc1nnc(-c2ccccc2)o1)c1c(N)n(CCC)c(=O)[nH]c1=O,0,79.5,0,0,0,0
O=C(c1cccc(F)c1)N1CC[C@@H]2[C@H](CO)Nc3ccc(-c4ccc(F)cc4)cc3[C@@H]21,0,0,0,0,0,0
CCCCN(C(=O)c1ccc(COc2ccccc2)o1)c1c(N)n(CC(C)C)c(=O)[nH]c1=O,0,?,0,0,0,0
CCCNC(=O)N1CC2(CCN(C(=O)c3cnccn3)CC2)c2c([nH]c3cc(OC)ccc23)[C@H]1CO,0,0,0,-,-,0
C[C@@H]1CN([C@H](C)CO)C(=O)Cc2cc(NS(=O)(=O)c3ccc(Cl)cc3)ccc2O[C@@H]1CN(C)C(=O)Nc1ccc2c(c1)OCO2,-,-,-,-,-,0
CC(C)NC(=O)N(C)C[C@@H]1Oc2cc(C3=CCCC3)ccc2S(=O)(=O)N([C@H](C)CO)C[C@@H]1C,0,47,0,0,-,0
CSCCC(NS(=O)(=O)c1ccccc1F)C(=O)NNC(=O)c1csc(N2CCOCC2)n1 (centres undefined),17,0,0,0,0,0
C[C@@H]1CCCCO[C@H](CN(C)C(=O)C2CCCCC2)[C@H](C)CN([C@H](C)CO)C(=O)c2cc(NS(=O)(=O)c3ccccc3)ccc2O1,0,0,0,0,0,0
Cc1cc(C)c(Cn2c(=O)n(CCCC(=O)NCc3ccco3)c(=O)c3sccc32)c(C)c1,-,-,-,0,34,-
COc1ccccc1/C=C/C(=O)NCC(=O)N/N=C/c1ccc(C)o1,100,0,0,0,0,0
O=C(c1ccccc1)N1C[C@@H]2[C@H](c3ccccc31)[C@H](CO)N2C(=O)c1cccc(F)c1,0,26,0,0,0,0
C[C@H](CO)N1C[C@H](C)[C@H](CN(C)S(=O)(=O)c2ccc(Cl)cc2)OCCCC[C@H](C)Oc2ccc(NC(=O)NC3CCCCC3)cc2C1=O,0,50.2,0,0,-,0
COc1cc(/C=N\NC(=O)CC#N)ccc1OC/C=C/c1ccccc1,0,0,0,69,0,0
Cc1nc(NCCCn2ccnc2)c2ccccc2n1,-,-,-,0,-,-
O=C(Nc1cccc(Cl)c1)c1csc([C@@H]2C[C@H](O)[C@@H](CO)O2)n1,-,36.0,0,-,-,0
C[C@@H]1CN([C@@H](C)CO)C(=O)c2cccc(NC(=O)NC3CCCCC3)c2O[C@H]1CN(C)CC1CCCCC1,0,44,0,0,-,0
O=C(C1=C[C@@H](c2ccc3c(c2)OCO3)C[C@@H](OCc2ccc(CO)cc2)O1)N1CCCCCCC1,0,0,0,-,-,-
SMILES,SIRT5 inh,DENV2 CPE rescue,FGF22 binding,ARNT-TACC3 inh,FN deposition inh,XiGFP reactiv
C[C@H]1CN([C@@H](C)CO)S(=O)(=O)c2ccc(C3=CCCC3)cc2O[C@@H]1CN(C)Cc1ccccn1,0,0,0,0,0,0
COc1ccc2cc(C#N)c(Nc3cccc(F)c3)nc2c1,0,0,44,0,0,0
Cc1noc(C)c1S(=O)(=O)Nc1cccc2c1O[C@H](CN(C)C(=O)NC(C)C)[C@H](C)CN([C@@H](C)CO)C2=O,0,88,0,0,0,0
CN(C)CC#Cc1ccc([C@H]2[C@@H](CO)N3CCCCN(C(=O)C4CCCC4)C[C@H]23)cc1,-,-,-,0,-,-
C[C@@H]1CN([C@@H](C)CO)C(=O)c2cc(NS(=O)(=O)c3ccc(Cl)cc3)ccc2O[C@@H](C)CCCCO[C@H]1CN(C)Cc1ccc2c(c1)OCO2,0,0,-,0,0,0
COCC(=O)Nc1ccc2c(c1)C(=O)N(C)C[C@@H](OC)[C@@H](C)CN(C(=O)c1ccccn1)[C@@H](C)CO2,0,0,0,0,0,0
N#C[C@H]1[C@H](c2ccc(-c3ccccc3F)cc2)[C@@H](CO)N1C(=O)C1CC1,-,30,0,0,0,0
C[C@@H]1CN([C@@H](C)CO)C(=O)c2cc(C#CC3(O)CCCC3)cnc2O[C@@H]1CN(C)C,0,0,0,0,0,0
C[C@@H]1CN([C@@H](C)CO)C(=O)c2cc(NC(=O)c3ccncc3)ccc2O[C@H]1CN(C)Cc1ccc(Oc2ccccc2)cc1,16,0,0,0,0,0
CN1[C@@H]2c3ccc(-c4cccc(F)c4)c(=O)n3C[C@@H]2[C@@H](CO)[C@@H]1C(=O)NC1CCCC1,0,0,-,-,-,0
CNC(=O)C[C@H]1CC[C@H]2[C@H](COc3ccc(NC(=O)NCc4ccccc4)cc3C(=O)N2C)O1,-,?,0,0,0,0
C[C@@H]1CN([C@H](C)CO)C(=O)c2cc(NS(=O)(=O)c3ccc(Cl)cc3)ccc2O[C@@H](C)CCCCO[C@H]1CN(C)C(=O)Nc1ccc(C(F)(F)F)cc1,22,0,0,0,-,0
O=C(O)COc1ccccc1/C=N/NC(=O)CSc1nc2ccccc2n1Cc1ccc(Cl)cc1,0,0,1.4,0,0,0
Cc1ccccc1NC(=S)N/N=C/c1ccc(O)cc1O,16,0,0,58,0,0
CC(C)NC(=O)N(C)C[C@@H]1Oc2ccc(NS(C)(=O)=O)cc2C(=O)N(C)C[C@@H]1C,-,-,-,-,0,0
C[C@H](CO)N1C[C@H](C)[C@@H](CN(C)C(=O)C2CCC2)Oc2cc(-c3cncnc3)ccc2S1(=O)=O,0,29,0,0,-,0
C[C@@H]1CCCCO[C@@H](CN(C)Cc2ccc(Cl)c(Cl)c2)[C@@H](C)CN([C@H](C)CO)C(=O)c2cc(NS(=O)(=O)c3ccc(Cl)cc3)ccc2O1,0,79,0,0,0,0

# High-throughput results: PubChem, Broad Institute
